What all share (format): ADME
Series [1] can be described thus: Half life in 0.10 M buffer, pH = 7.4.
Series [2] can be described thus: Half life in 0.067 M buffer, pH = 8. Put shortly: (§1)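 Compound at 0.02-0.03 M was decomposed in sealed vials at 37 °C. The pH 3.0 medium was perchloric acid; the other pH values used 0.067 M phosphate buffer (pH 5.5, 6.0, 6.5, 8.0). Loss of starting material was followed by HPLC, and half-life came from first-order ln concentration vs time plots.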
Series [3] can be described thus: Half life in 0.01 M HClO4, pH = 3.0. Put shortly: as §1
A short description of series [4]: Half life in 0.067 M buffer, pH = 7.4.
Series [5] is described as follows: Half life in buffer. Put shortly: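 Compound was dissolved in pH 7.4 phosphate buffer (0.067 or 0.1 M) in sealed vials at 37 °C. Loss of parent was monitored by HPLC, and the first-order half-life was derived from ln concentration vs time.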
Series [6] is described as follows: Half life in 0.10 M (D20), pH = 7.4. To be noted: 0.10 M (D2O).
Series [7] is described as follows: Half life in 0.067 M (D20), pH = 5.5. Particulars: 0.067 M (D2O). The essentials:
as §1

Series [8] in a line: Half life in 0.067 M (D20), pH = 6.0. Particulars: 0.067 M (D2O). Put shortly: as §1
Series [9] in a line: Half life in 0.067 M (D2O), pH = 7.4.
Series [10] can be described thus: Half life in 0.067 M (D20), pH = 6.5. Particulars: 0.067 M (D2O). The essentials:
as §1

The term half-life denotes the time needed for the level to fall by half in the phase considered. On to `CC(O)CN(N=O)C(N)=O` (stereo unspecified), for which the half-life in [1] was 20 min; in series [2], 6.5 min; in [3], 600 min; in series [4] (0.067 M buffer), 14.5 min; in series [5], 15 min; in series [6], 37.2 min. For the same molecule, the half-life in series [7] was 410 min; in series [8], 120 min; in [9], 70 min; in [10], 26 min. Moreover, the T1/2 in [4] (buffer) came to 9.5 min.

These data come from ChEMBL document CHEMBL1123084, “Decomposition reactions of (hydroxyalkyl) nitrosoureas and related compounds: possible relationship to carcinogenicity” (J Med Chem, 1985).
